{"source": "ChEMBL document CHEMBL1938242", "about": "“In vivo evaluation of oral anti-tumoral effect of 3,4-dihydroquinazoline derivative on solid tumor” (Bioorg Med Chem Lett, 2012)", "key": {"A549 [1]": {"test_system": "A549", "experiment": "Antitumor activity against human A549 cells xenografted in athymic nu/nu BALB/c mouse assessed as decrease in tumor volume at 1 mg/kg, po administered 5 times weekly for consecutive 39 days (reference value: 224.40 +/- 60.34 mm3)", "assay_type": "functional", "outline": "(§1)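 A549 cells (5 × 10⁶) injected s.c. into the left flank of BALB/c nu/nu mice, n = 5 per group. At day 8 (nodules ca. 3 mm³), oral dosing at 1 or 5 mg/kg in ethanol:Cremophor EL:water 1:1:18, five times weekly for 39 days. Caliper measurement weekly; volume from length, width and height. Mean ± SE; Dunnett's test versus vehicle.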"}, "A549 [2]": {"test_system": "A549", "experiment": "Antitumor activity against human A549 cells xenografted in athymic nu/nu BALB/c mouse assessed as decrease in tumor weight at 5 mg/kg, po administered 5 times weekly for consecutive 39 days (reference value: 0.358 +/- 0.052 g)", "assay_type": "functional"}, "Mus musculus [3]": {"test_system": "Mus musculus", "experiment": "Toxicity in athymic nu/nu BALB/c mouse bearing human A549 cells assessed as decrease in body weight at 5 mg/kg, po administered 5 times weekly for consecutive 39 days measured on day 19 to 22 post dosing", "details": "in vivo, 936 h"}, "[4]": {"biological_target": "Voltage-dependent N-type calcium channel subunit alpha-1B (Homo sapiens, UniProt Q00975)", "sequence (Q00975 whole entry)": "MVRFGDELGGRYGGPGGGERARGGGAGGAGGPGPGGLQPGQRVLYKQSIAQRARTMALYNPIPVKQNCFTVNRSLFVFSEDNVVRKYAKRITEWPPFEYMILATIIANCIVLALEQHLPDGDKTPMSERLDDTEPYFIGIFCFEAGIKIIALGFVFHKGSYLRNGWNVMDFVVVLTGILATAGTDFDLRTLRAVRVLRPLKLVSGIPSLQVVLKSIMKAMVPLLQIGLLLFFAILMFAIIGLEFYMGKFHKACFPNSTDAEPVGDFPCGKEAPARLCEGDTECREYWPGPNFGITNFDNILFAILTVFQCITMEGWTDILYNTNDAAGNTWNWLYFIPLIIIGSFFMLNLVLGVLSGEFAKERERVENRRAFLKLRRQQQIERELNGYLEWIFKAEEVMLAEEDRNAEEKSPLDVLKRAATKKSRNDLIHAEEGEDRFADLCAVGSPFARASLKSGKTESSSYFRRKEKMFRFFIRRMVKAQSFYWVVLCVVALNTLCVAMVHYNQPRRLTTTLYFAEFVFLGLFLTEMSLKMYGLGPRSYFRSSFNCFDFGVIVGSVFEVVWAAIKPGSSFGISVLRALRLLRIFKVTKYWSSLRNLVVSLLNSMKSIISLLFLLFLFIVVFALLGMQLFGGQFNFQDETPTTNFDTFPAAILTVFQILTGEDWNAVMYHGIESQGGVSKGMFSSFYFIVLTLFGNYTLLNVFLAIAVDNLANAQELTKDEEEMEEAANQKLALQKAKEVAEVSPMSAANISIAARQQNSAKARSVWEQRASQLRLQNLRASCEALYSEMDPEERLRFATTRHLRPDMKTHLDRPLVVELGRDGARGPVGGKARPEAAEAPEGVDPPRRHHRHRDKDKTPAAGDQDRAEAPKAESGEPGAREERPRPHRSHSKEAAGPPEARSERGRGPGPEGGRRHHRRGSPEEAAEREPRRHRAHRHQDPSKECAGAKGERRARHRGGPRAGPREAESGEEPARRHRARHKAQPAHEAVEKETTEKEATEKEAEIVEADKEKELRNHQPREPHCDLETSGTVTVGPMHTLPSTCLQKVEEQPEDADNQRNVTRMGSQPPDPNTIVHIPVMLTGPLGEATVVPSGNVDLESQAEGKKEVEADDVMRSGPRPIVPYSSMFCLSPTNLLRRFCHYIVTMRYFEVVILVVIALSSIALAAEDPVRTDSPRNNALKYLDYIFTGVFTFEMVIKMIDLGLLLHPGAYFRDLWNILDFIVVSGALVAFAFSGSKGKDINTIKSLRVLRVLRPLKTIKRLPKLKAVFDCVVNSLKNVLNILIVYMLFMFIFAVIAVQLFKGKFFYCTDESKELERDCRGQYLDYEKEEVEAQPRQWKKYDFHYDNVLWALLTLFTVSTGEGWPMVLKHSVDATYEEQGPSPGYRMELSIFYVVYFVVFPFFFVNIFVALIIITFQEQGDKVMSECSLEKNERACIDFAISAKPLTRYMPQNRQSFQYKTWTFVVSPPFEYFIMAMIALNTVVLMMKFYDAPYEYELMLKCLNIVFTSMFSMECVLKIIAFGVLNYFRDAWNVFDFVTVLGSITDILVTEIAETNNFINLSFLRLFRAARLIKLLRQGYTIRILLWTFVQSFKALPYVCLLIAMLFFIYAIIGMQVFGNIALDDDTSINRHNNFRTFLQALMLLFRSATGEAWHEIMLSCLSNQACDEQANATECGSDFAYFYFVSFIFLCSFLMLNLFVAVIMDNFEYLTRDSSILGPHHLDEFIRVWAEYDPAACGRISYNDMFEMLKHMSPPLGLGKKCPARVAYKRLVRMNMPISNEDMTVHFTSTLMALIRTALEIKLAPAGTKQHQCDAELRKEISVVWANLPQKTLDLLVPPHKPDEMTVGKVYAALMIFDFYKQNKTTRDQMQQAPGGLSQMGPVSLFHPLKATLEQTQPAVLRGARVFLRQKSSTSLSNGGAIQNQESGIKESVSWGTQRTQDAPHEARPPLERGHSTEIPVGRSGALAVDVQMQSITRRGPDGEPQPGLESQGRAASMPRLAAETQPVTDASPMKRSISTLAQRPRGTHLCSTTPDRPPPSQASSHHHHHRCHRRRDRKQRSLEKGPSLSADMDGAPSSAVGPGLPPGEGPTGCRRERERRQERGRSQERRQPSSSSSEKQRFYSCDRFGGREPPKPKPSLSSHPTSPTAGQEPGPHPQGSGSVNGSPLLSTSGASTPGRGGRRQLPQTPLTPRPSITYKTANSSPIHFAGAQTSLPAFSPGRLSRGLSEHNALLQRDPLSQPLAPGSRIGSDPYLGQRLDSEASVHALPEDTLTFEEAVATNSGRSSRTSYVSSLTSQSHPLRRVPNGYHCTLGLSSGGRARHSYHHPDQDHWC", "experiment": "Inhibition of N-type calcium channel alpha 1 B"}, "A549 [5]": {"test_system": "A549", "experiment": "Antitumor activity against human A549 cells xenografted in po dosed athymic nu/nu BALB/c mouse assessed as decrease in tumor volume administered 5 times weekly for consecutive 39 days", "assay_type": "functional, organism-based", "outline": "as §1"}, "Mus musculus [6]": {"test_system": "Mus musculus", "experiment": "Toxicity in athymic nu/nu BALB/c mouse bearing human A549 cells assessed as change in total body weight at 1 to 5 mg/kg, po administered 5 times weekly for consecutive 39 days", "assay_type": "organism-based", "set-up": "dose 1-5 mg/kg, route oral", "details": "in vivo, 936 h", "outline": "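A549 cells (5 × 10⁶ cells/mL) were injected s.c. into the left flank of BALB/c nu/nu nude mice. After 8 days, once nodules were visible (ca. 3 mm³), mice got oral doses in ethanol:Cremophor EL:distilled water (1:1:18) five times per week for 39 days, with vehicle-only controls (n = 5/group). Total body weights were followed over the period (mean ± SE; Dunnett's test versus control).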"}, "Mus musculus [7]": {"test_system": "Mus musculus", "experiment": "Antinociceptive activity in po dosed mouse assessed as inhibition of acetic acid-induced writhing measured every 5 mins for 20 mins pretreated 1 hr before acetic acid challenge", "assay_type": "functional, organism-based", "outline": "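Mice (n = 7 per group) given 10 or 50 mg/kg orally; 1 h later injected ip with 0.7% (v/v) acetic acid, 10 mL/kg. After a 5-min delay, writhes counted for 20 min. Comparison with vehicle controls by Dunnett's test; mean ± S.D.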"}, "A549 [8]": {"test_system": "A549", "experiment": "Antitumor activity against human A549 cells xenografted in athymic nu/nu BALB/c mouse assessed as tumor growth inhibition at 1 mg/kg, po administered 5 times weekly for consecutive 39 days", "assay_type": "functional", "details": "A549, 936 h, read-out: GI"}, "Mus musculus [9]": {"test_system": "Mus musculus", "experiment": "Antinociceptive activity in po dosed mouse assessed as time of latency at 10 or 50 mg/kg, po administered 1 hr before hot plate test", "assay_type": "functional, organism-based", "set-up": "dose 50 mg/kg", "outline": "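Mice (n = 10 per group) given 10 or 50 mg/kg orally; 1 h later placed on a hot plate at 55 ± 0.5 °C. Latency recorded at 0 and 30 min. Comparison with vehicle control by Dunnett's test; mean ± S.D.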"}, "A549 [10]": {"test_system": "A549", "experiment": "Antitumor activity against human A549 cells xenografted in athymic nu/nu BALB/c mouse assessed as decrease in tumor volume at 5 mg/kg, po administered 5 times weekly for consecutive 39 days relative to paclitaxel", "assay_type": "functional", "outline": "as §1"}, "A549 [11]": {"test_system": "A549", "experiment": "Antitumor activity against human A549 cells xenografted in athymic nu/nu BALB/c mouse assessed as decrease in tumor volume at 5 mg/kg, po administered 5 times weekly for consecutive 39 days (reference value: 224.40 +/- 60.34 mm3)", "assay_type": "functional", "outline": "as §1"}, "A549 [12]": {"test_system": "A549", "experiment": "Antitumor activity against human A549 cells xenografted in athymic nu/nu BALB/c mouse assessed as decrease in tumor weight at 1 mg/kg, po administered 5 times weekly for consecutive 39 days (reference value: 0.358 +/- 0.052 g)", "assay_type": "functional"}, "A549 [13]": {"test_system": "A549", "experiment": "Antitumor activity against human A549 cells xenografted in athymic nu/nu BALB/c mouse assessed as tumor growth inhibition at 5 mg/kg, po administered 5 times weekly for consecutive 39 days", "assay_type": "functional", "details": "A549, 936 h, read-out: GI"}, "Mus musculus [14]": {"test_system": "Mus musculus", "experiment": "Antinociceptive activity in po dosed mouse assessed as time of latency at 100 mg/kg, po administered 1 hr before hot plate test", "assay_type": "functional, organism-based", "set-up": "dose 100 mg/kg"}, "A549 [15]": {"test_system": "A549", "experiment": "Antitumor activity against human A549 cells xenografted in athymic nu/nu BALB/c mouse assessed as decrease in tumor weight at 10 mg/kg, ip administered twice per week for consecutive 39 days (reference value: 0.358 +/- 0.052 g)", "assay_type": "functional", "details": "route intraperitoneal", "outline": "(§2)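 A549 s.c. flank xenografts (5 × 10⁶ cells) in BALB/c nu/nu mice, n = 5. From day 8, given 10 mg/kg ip in ethanol:Cremophor EL:water 1:1:18, twice weekly for 39 days. Excised tumors weighed at the end. Inhibition % = 100 × (C − T)/C using mean tumor weights versus vehicle. Mean ± SE.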"}, "A549 [16]": {"test_system": "A549", "experiment": "Antitumor activity against human A549 cells xenografted in athymic nu/nu BALB/c mouse assessed as decrease in tumor volume at 10 mg/kg, ip administered twice per week for consecutive 39 days (reference value: 224.40 +/- 60.34 mm3)", "assay_type": "functional", "details": "route intraperitoneal"}, "Mus musculus [17]": {"test_system": "Mus musculus", "experiment": "Toxicity in athymic nu/nu BALB/c mouse bearing human A549 cells assessed as change in total body weight at 10 mg/kg, ip administered twice per week for consecutive 39 days", "assay_type": "organism-based", "set-up": "dose 10 mg/kg, route intraperitoneal", "details": "in vivo, 936 h", "outline": "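Mice bearing A549 s.c. flank xenografts, n = 5 per group, given 10 mg/kg ip in ethanol:Cremophor EL:water 1:1:18, twice weekly over 39 days starting day 8. Total body weights tracked through the study and compared with vehicle control. Mean ± SE.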"}, "A549 [18]": {"test_system": "A549", "experiment": "Antitumor activity against human A549 cells xenografted in athymic nu/nu BALB/c mouse assessed as tumor growth inhibition at 10 mg/kg, ip administered twice per week for consecutive 39 days", "assay_type": "functional", "details": "936 h, route intraperitoneal, read-out: GI", "outline": "as §2"}}, "note": "The source made the active and inactive calls. No cut-off for these calls is given here.", "data": [{"smiles": "CN(C)CCCCCN(C)C1=Nc2ccccc2C(CC(=O)NCc2ccccc2)N1c1ccc(-c2ccccc2)cc1.Cl.Cl", "note": "(stereo not drawn)", "values": [{"measurement": "Activity", "setting": "A549 [1]", "result": 27.05, "unit": "mm3"}, {"measurement": "Activity", "setting": "A549 [2]", "result": 0.12, "unit": "g"}, {"measurement": "Activity", "setting": "Mus musculus [3]", "result": "Toxic"}, {"measurement": "IC50", "setting": "[4]", "result": 4.9, "unit": "µM"}, {"measurement": "Activity", "setting": "A549 [5]", "result": "Dose-dependent effect"}, {"measurement": "Activity", "setting": "Mus musculus [6]", "result": "Non-toxic"}, {"measurement": "Activity", "setting": "Mus musculus [7]", "result": "Dose-dependent effect"}, {"measurement": "inhibition in vivo at 1 mg/kg", "setting": "A549 [8]", "result": 60, "unit": "%"}, {"measurement": "Activity", "setting": "Mus musculus [9]", "result": "inactive"}, {"measurement": "fold change (FC)", "setting": "A549 [10]", "result": 3}, {"measurement": "Activity", "setting": "A549 [11]", "result": 7.9, "unit": "mm3"}, {"measurement": "Activity", "setting": "A549 [12]", "result": 0.142, "unit": "g"}, {"measurement": "inhibition in vivo at 5 mg/kg", "setting": "A549 [13]", "result": 67, "unit": "%"}]}, {"smiles": "CC(C)Cc1ccc(C(C)C(=O)O)cc1", "note": "(stereo not drawn)", "values": [{"measurement": "Activity", "setting": "Mus musculus [14]", "result": "Active"}]}, {"smiles": "CC(=O)O[C@H]1C(=O)[C@@]2(C)[C@H]([C@H](OC(=O)c3ccccc3)[C@]3(O)C[C@H](OC(=O)[C@H](O)[C@@H](NC(=O)c4ccccc4)c4ccccc4)C(C)=C1C3(C)C)[C@]1(OC(C)=O)CO[C@@H]1C[C@@H]2O", "note": "[PACLITAXEL]", "values": [{"measurement": "Activity", "setting": "A549 [15]", "result": 0.17, "unit": "g"}, {"measurement": "Activity", "setting": "A549 [16]", "result": 22.9, "unit": "mm3"}, {"measurement": "Activity", "setting": "Mus musculus [17]", "result": "Non-toxic"}, {"measurement": "inhibition in vivo at 10 mg/kg", "setting": "A549 [18]", "result": 53, "unit": "%"}]}]}
